Format in all cases: functional
Assay [1] has as its system Mycobacterium tuberculosis. Kind of assay: Minimum Inhibitory Concentration against drug-resistant strain resistant to Rifampin. In outline: (§1)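 MICs by microplate alamar blue assay against M. tuberculosis strains resistant to isoniazid (ATCC 35822), rifampin (ATCC 35838), ethambutol, kanamycin or ciprofloxacin, drug-sensitive strain Erdman, and M. avium (ATCC 25291). MIC = minimum concentration giving 90% growth inhibition.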

Assay [2] deals with Mycobacterium tuberculosis. Kind of assay: Minimum Inhibitory Concentration against drug-resistant strain resistant to Ethambutol. In outline:
as §1

Assay [3] deals with Mycobacterium tuberculosis. Kind of assay: Minimum Inhibitory Concentration against drug-resistant strain resistant to Ciprofloxacin. In short, it runs like this:
as §1

For assay [4], the system named is Mycobacterium tuberculosis. Kind of assay: Minimum Inhibitory Concentration against drug-resistant strain resistant to Isoniazid. In short, it runs like this: as §1

In brackets after ≈: the same amount, converted by molar mass.

As to `Clc1nc(-c2ccco2)c2ncn(Cc3ccccc3)c2n1`, the MIC in assay [1] is 1.56 µg/mL (≈ 5.02 µM); in assay [2], less than 0.39 µg/mL; in assay [3], less than 0.39 µg/mL; in assay [4] it was 3.13 µg/mL (≈ 10.1 µM).

The MIC is the lowest concentration found to suppress growth. Read a high MIC as weaker potency.

The values are drawn from ChEMBL document CHEMBL1135898, “Synthesis and antimycobacterial activity of 6-arylpurines: the requirements for the N-9 substituent in active antimycobacterial purines” (J Med Chem, 2002).
